MT stabilize HCS – microtubule stabilizers in HeLa cells | HeLa tubulin immunostaining HCS, 24 h; share of cells brighter than vehicle mean+2SD | 200,000 compounds, 0.83% hits | % tubulin-high responders, % at 10 µM | AID 2205;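 active = plate Z-score above 3 for both tubulin-high and condensed-nucleus cell shares, with cell loss under 80%, at 10 µM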;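 note: anti alpha tubulin signal scored within the nucleus-defined area of each cell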
Ins promoter up – MIN6 insulin promoter up-regulation; MIN6 insulin promoter-GFP reporter, high-content imaging; hits give high values; z-score at 5 µM; 190,000 compounds, 0.3% hits;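 active = z-score above 3 at 5 µM with at least 500 cells counted in the well; inconclusive = wells under 500 cells, flagged as cytotoxic or low count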
bCat nuc transl – modulators of beta-catenin nuclear translocation | HeLa beta-catenin nuclear translocation, immunofluorescence imaging | nuclear translocation activity, % at 5 µM | 190,000 compounds, 0.3% hits | AID 1665;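 active = nuclear translocation activity above 50% at 5 µM, with a well cell count of 50 or more; inconclusive = wells under 50 cells across six images, flagged as toxic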;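 note: per-cell ratio of nuclear to cytoplasmic median beta-catenin stain intensity; plate controls were DMSO negative control for no effect and GSK-3 inhibitor IX positive control for full effect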
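assay system = human HeLa cells, endogenous beta-catenin | times = compound treatment 24 h, 37°C, 5% CO2 | detection = Anti-beta-catenin immunofluorescence on PFA-fixed, Triton-permeabilized cells, DAPI nuclei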
Autophagy mod – alters autophagy in cells; MEF GFP-LC3 puncta imaging; test concentration mostly 10 µM; calls only at 10 µM (by protocol); 190,000 compounds, 0.98% hits; AID 463193;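 active = percentage of spot-positive cells more than 3 SD above its plate mean, without a fluorescence outlier flag or 80% toxicity; inconclusive = no clear call, values can overlap the other calls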;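 note: spot-positive cell cutoff set from DMSO-treated cells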
* marks the source's active call; other numbers are inactive results; i = inactive; u = inconclusive; x = no result shown; + = active, no number. Compounds with a hit are over-represented: about 1.9% of the library has one in this group of screens.

SMILES | MT stabilize HCS | Ins promoter up | bCat nuc transl | Autophagy mod
COC(=O)CCC(=O)Nc1sc(C)c(C)c1C(N)=O | 2.8 | 1.1 | 1.7 | i
CCNc1ccc(C(=O)OC(C(=O)NC(N)=O)C(C)C)cc1[N+](=O)[O-] (stereo not drawn) | 2.8 | -0.8 | -3.8 | i
N=c1n(CCN2CCCCC2)c2ccccc2n1CC(O)c1cccc(Br)c1 (stereo not drawn) | 2.1 | x | -5.3 | i
CCOc1ccc2[nH]c(=O)c(C(c3nnnn3C3CCCCC3)N3CCN(CC)CC3)cc2c1 (stereo not drawn) | 6.0 | -0.84 | -1.9 | i
O=C(C(=C1NCCN1)n1cncn1)c1ccccc1 | 2.1 | -0.19 | x | +
CCc1ccc2[nH]c(=O)c(CN(CCN(CC)CC)C(=O)Nc3ccccc3OC)cc2c1 | 2.7 | -1.42 | -1.3 | +
COC(=O)C1=CC(C(=O)c2cccs2)=NN(c2ccc(OC)cc2)C1C(=O)OC (stereo not drawn) | 4.7 | 0.42 | -2.3 | i
CN1c2ccccc2C(C)(C)[C@]12C=Cc1cc(O)ccc1O2 | 30.6* | 1.57 | 0.4 | i
Cc1ccc(CC(=O)N/N=C/c2ccc3c(c2)OCO3)cc1 | 3.0 | 0.31 | -3.5 | i
CCc1ccc2nc(SCC(=O)N3CC(=O)Nc4ccccc43)c(C#N)cc2c1 | 14.5 | 2.04 | -1.3 | +
Cc1ccc(Sc2ccc(N)cn2)cc1 | x | -0.17 | -4.9 | x
CN(Cc1ccccc1)C(=O)C1CCCN(Cc2ccc(Cl)cc2)C1 (stereo not drawn) | 2.8 | -0.2 | 3.3 | i
N=c1n(Cc2ccccc2)c2ccccc2n1CC(O)COc1ccccc1 (stereo not drawn) | 3.2 | -2.4 | -5.0 | i
CC(C)(C)C(=O)c1sc2nc(-c3cccs3)cc(C(F)(F)F)c2c1N | 11.6 | x | -4.6 | +
NC(=O)c1cc2ccc(O)cc2oc1=NCc1ccccc1 | 3.9 | 6.96* | -0.5 | i
C=CCCC(=O)Nc1nc(C)c(-c2csc(Nc3cc(Cl)ccc3OC)n2)s1 | 54.1* | -1.12 | 4.4 | i
CC(/C=N/NC(=O)c1nn(C)c(C)c1Br)=C\c1ccccc1 | 4.9 | -0.03 | 2.9 | i
Cc1cc(NC(=O)Cn2cc([N+](=O)[O-])cn2)no1 | 2.2 | 0.13 | -3.1 | i
COc1ccc(C2=NNC(c3cccnc3)=Nc3ccc(OC)cc32)cc1 | 13.0* | -0.71 | -0.3 | i
CCOc1ccc(OCC)c(NC(=O)CN2CCN(c3cccc(C)c3)C(C)C2)c1 (stereo not drawn) | 43.4* | -0.38 | 0.5 | i
Cc1cc(C(=O)N2CCN(c3ccccc3)CC2)c(C)o1 | 3.2 | 0.33 | -1.8 | i
O=C(c1ccccc1-c1ccccc1)N1CCCCC1 | 4.9 | 0.79 | -2.5 | i
CCOc1ccc2[nH]c(=O)c(C(c3nnnn3C3CCCCC3)N3CCN(C)CC3)cc2c1 (stereo not drawn) | 1.5 | 0.2 | -4.2 | +
C=CCOc1c(OC)cc(Cl)cc1C1NC(=O)NC(C)=C1C(C)=O (stereo not drawn) | 2.3 | 0.28 | -3.8 | i
CSc1ccc(/C=N/NC(=O)c2ccc(O)cc2)cc1 | 3.5 | -0.43 | 2.9 | i
SMILES | MT stabilize HCS | Ins promoter up | bCat nuc transl | Autophagy mod
CCOc1ccc(OCC)c(NC(=O)CN2CCN(c3cccc(C)c3)CC2)c1 | 3.5 | x | 0.2 | i
C=CCc1cc(Cl)ccc1OCCOCCNCCOC | 0.7 | -0.36 | 1.3 | i
COc1ccc(CCNC(=O)c2cc(C(=O)c3cc(C)ccc3O)cn(CCc3ccc(OC)cc3)c2=O)cc1 | 2.1 | x | -0.4 | i
COc1cccc(-c2cc(=O)c3cc(NC(=O)c4ccccc4)ccc3[nH]2)c1 | 15.2 | 0.07 | x | i
CSc1ccc(/C=N/NC(=O)c2ccccc2Cl)cc1 | 15.3* | 0.02 | 3.2 | i
CCOC(=O)C1=C(C)N=c2s/c(=C\c3ccc(OC(C)=O)c(OCC)c3)c(=O)n2C1/C=C/c1ccccc1 (stereo not drawn) | 2.5 | -0.1 | 2.7 | +
COc1ccc(OCC(=O)Nc2ccccc2-c2ccccc2)cc1 | 33.5* | -0.3 | 1.0 | i
COc1cccc(-c2cc(=O)c3cc(NC(=O)c4ccc(N(C)C)cc4)ccc3[nH]2)c1 | 4.3 | 0.57 | 87.8* | i
CC[n+]1c(/C=C/C=C/N(C(C)=O)c2ccccc2)sc2ccccc21 | 75.3 | u | x | +
Cc1cccc(NC2=C/C(=N/S(=O)(=O)c3cccs3)c3ccccc3C2=O)c1 | 37.6 | u | -2.0 | i
CCOC(=O)Cn1c(=O)c(-c2cc(Br)ccc2N)nc2ccccc21 | x | 6.82* | 2.5 | x
CC(C)NC(=S)NN=C1c2ccccc2-c2ccccc21 | 4.1 | 0.54 | -2.2 | i
